Screening results deposited in PubChem by several laboratories.
Pemphigus Ab inh: human desmoglein-3 autoantibody binding inhibition; AID 588358; binding (percent of control), % at 10 µM; hit rate 0.48% among 310,000; DSG3-coupled beads, scFv-anti-DSG3-GFP binding, flow cytometry; active compounds read low; P32926;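 active = binding more than 3 SD below its plate's average and above zero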;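 also: hits lower antibody fragment binding to DSG3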
ALR H2O2 inh: human ALR oxidase inhibition via reduced H2O2; P55789; purified ALR, DTT oxidation, H2O2 HRP-luminol luminescence; inhibition, % (no concentration beside the values); hit rate 3.8% among 290,000; AID 485317;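 active = mean replicate inhibition above about 79%, with every replicate also reaching it, limit read from the data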
Target sequence (P55789 whole entry, looked up): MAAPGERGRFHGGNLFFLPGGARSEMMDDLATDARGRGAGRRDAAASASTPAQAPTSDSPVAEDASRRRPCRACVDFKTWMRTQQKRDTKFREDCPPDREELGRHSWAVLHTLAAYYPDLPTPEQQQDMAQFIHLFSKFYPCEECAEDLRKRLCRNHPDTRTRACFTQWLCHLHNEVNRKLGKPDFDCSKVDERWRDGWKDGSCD
Arrestin-AP2 inh: blocks beta-arrestin peptide binding to AP2 adaptin | FITC-arrestin peptide / GST-AP2 beads, flow cytometry; AP2 beta2 appendage carries R879A mutation | inhibition, % at 10 µM | hit rate 0.31% among 340,000;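 active = inhibition above a set limit, near 3 SD of compounds lacking own fluorescence, cut at about 54% in these data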
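Material – GST-tagged AP2 beta2-adaptin appendage (R879A) on 4 µm glutathione beads · Probe or stimulus – fluorescein-tagged arrestin peptide at 50 nM final · Timing – 12 min plus 1 h, RT · Detection – bead flow cytometry, FITC channel · Read-out basis – inhibition as reduced fluorescein signal on beads, percent · Medium – PBS plus Tween 20 (0.05%) and BSA (0.1%)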
NALP3 yeast inh: NALP3 inhibition in yeast. Yeast reconstituted NLRP3/ASC/caspase-1, beta-gal luminescence, 24 h. inhibition, % at 10 µM. hit rate 0.39% among 330,000. AID 2825;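 active = inhibition of 50% or more; inactive = inhibition below 50%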
NALP1 inh: NALP1 inhibition; hit rate 0.61% among 280,000; inhibition, % at 10 µM; S. cerevisiae NALP1/ASC/caspase-1 growth, X-gal OD620, 72 h; in the data active = inhibition mostly above about 24%, no sharp cut-off; inactive = mostly below about 32%
PolyA inh: yeast polyadenylation inhibition; S. cerevisiae SKY197-pL101 polyadenylation reporter, beta-gal luminescence; efflux-impaired pdr1/pdr3 knockout yeast; score 100 = 6 SD above DMSO; activity score, % at 12 µM; hit rate 0.02% among 300,000;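 active = lowest replicate activity score at least 50, where 100 means six control SD above control mean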;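 also: yeast exposed to compound for 9 h at 30 °C; higher score means more reporter readthrough which indicates perturbed polyadenylation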
Arr AP2 CP1: inhibitors of human beta-arrestin and AP2 interaction; inhibition, % at 10 µM; shares compounds with Arrestin-AP2 inh; hit rate 2% among 1,300; GST-AP2 beads, FITC arrestin peptide binding, flow cytometry; GST-fused beta2-adaptin appendage, R879A mutant;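 active = inhibition above a set limit, roughly 3 SD of non-fluorescent compound noise, cut at about 38% in these data; inactive = inhibition at or below that limit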;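 also: loss of bead fluorescence from 50 nM FITC arrestin peptide bound to appendage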
GST GSH counter: disrupts GST binding to glutathione beads, arrestin-AP2 artifact; GST-fluorescein binding to GSH beads, fluorescence, counter-screen; inhibition, % at 10 µM; shares compounds with Arrestin-AP2 inh; hit rate 2% among 1,300;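 active = inhibition above 50%, about 3 SD of the inhibition seen with non-fluorescent compounds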;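 also: fluorescein maleimide labelled GST captured on 4 micron glutathione beads; higher means more loss of bead fluorescence from quenching or blocked binding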
Each line names hits and unclear results; the compound was inactive in the other large screens (follow-up assays come after a bar, where shown). The list is not random: actives were taken first. Their share in the collection is about 4.6%.

CCOc1ccccc1NC(=O)NCc1cccnc1	none
CCc1ccc(CN(C(=O)c2ccco2)C2CCS(=O)(=O)C2)cc1 (stereo unspecified)	Arrestin-AP2 inh 67 | Arr AP2 CP1 inactive | GST GSH counter inactive
CCOc1ccc(C(C(=O)NC2CCCCC2)N(C(=O)c2ccco2)c2ccc(-n3cnnn3)c(C)c2)cc1 (stereo unspecified)	Arrestin-AP2 inh 100 | Arr AP2 CP1 inactive | GST GSH counter inactive
CN1COc2ccc3ccccc3c2C1	none
CCC(C)[C@H](NC(=O)N1CC(=O)Nc2ccccc21)C(=O)Nc1nccs1 (stereo partly specified)	none
CCOc1ccccc1NC(=O)Nc1cnccn1	Arrestin-AP2 inh 103 (no result: ALR H2O2 inh) | Arr AP2 CP1 inactive | GST GSH counter inactive
Cc1ccc(C(=O)Nc2ccccc2C(=O)N2CCCC(C)C2)cc1 (stereo unspecified)	Arrestin-AP2 inh 56 | Arr AP2 CP1 inactive | GST GSH counter inactive
COc1ccc(CCN2CC(C(=O)NCCc3ccc(F)cc3)CCC2=O)cc1 (stereo unspecified)	none | Arr AP2 CP1 inactive | GST GSH counter inactive
CC(NC(=O)N1CCN(c2ccccc2F)CC1)c1ccc(F)c(F)c1 (stereo unspecified)	none
COc1ccccc1NC(=O)c1ccc(NC(=O)CSc2ncccn2)cc1	none
C=CCN1C(=O)CSC1=Nc1ccc(NC(C)=O)cc1	none
Cc1cccc(C(=O)N/C(=C/c2ccco2)C(=O)N2CCCCCC2)c1	Arrestin-AP2 inh 66 | Arr AP2 CP1 inactive | GST GSH counter inactive
COc1ccc(CC(=O)NNC2=Nc3cccc4cccc2c34)cc1	Arrestin-AP2 inh 58 (no result: NALP1 inh) | Arr AP2 CP1 inactive | GST GSH counter inactive
C#CC(CO)N(CCN(Cc1ccccc1)C(C#C)CO)Cc1ccccc1 (stereo unspecified)	none
O=S(=O)(NCCOc1ccccc1F)c1ccc(Cl)cc1F	Arrestin-AP2 inh 60 (no result: Pemphigus Ab inh, NALP1 inh, PolyA inh) | Arr AP2 CP1 inactive | GST GSH counter inactive
CCc1ccccc1NC(=O)Nc1cnccn1	none | Arr AP2 CP1 inactive | GST GSH counter inactive
Cc1c(NS(=O)(=O)c2cccc(C(=O)OCC(=O)c3ccc(Cl)cc3)c2)c(=O)n(-c2ccccc2)n1C	none (no result: ALR H2O2 inh, NALP3 yeast inh, NALP1 inh, PolyA inh)
Cc1ccc(-c2nc3ccccc3s2)cc1NC(=O)c1ccc2c(c1)OCO2	Arrestin-AP2 inh 58 (no result: ALR H2O2 inh) | Arr AP2 CP1 inactive | GST GSH counter inactive
COc1ccc(N(C(=O)c2ccco2)C(C(=O)NC2CCCCC2)c2cccs2)cc1OC (stereo unspecified)	Arrestin-AP2 inh 105 | Arr AP2 CP1 inactive | GST GSH counter inactive
CN(C)c1ccc(N=c2sc3ccccc3n2C)cc1	ALR H2O2 inh 99, Arrestin-AP2 inh 63 | Arr AP2 CP1 inactive | GST GSH counter inactive
Cc1c(Cl)cccc1NC(=O)CCN1CCC(C(N)=O)CC1	none
C[C@H]1CN([C@@H](C)CO)C(=O)CCCn2cc(nn2)CO[C@@H]1CN(C)C(=O)Nc1cccc(F)c1	none (no result: ALR H2O2 inh, Arrestin-AP2 inh, NALP3 yeast inh, NALP1 inh, PolyA inh)
Cc1ccc(-n2nc3c(c2NC(=O)c2cc4ccccc4o2)CS(=O)(=O)C3)cc1	Arrestin-AP2 inh 57 | Arr AP2 CP1 inactive | GST GSH counter inactive
COc1cc(C2C3=C(COC3=O)OC(C)(C)Oc3cc4c(cc32)OCO4)cc(OC)c1OC (stereo unspecified)	none (no result: ALR H2O2 inh, NALP3 yeast inh, NALP1 inh, PolyA inh)
CCC(C(=O)NCc1ccco1)N(Cc1cccs1)C(=O)CNS(=O)(=O)c1ccccc1 (stereo unspecified)	Arrestin-AP2 inh 55 | Arr AP2 CP1 inactive | GST GSH counter inactive
O=C(Nc1ccccc1)Oc1ccccc1N1CCOCC1	Arrestin-AP2 inh 66 (no result: Pemphigus Ab inh) | Arr AP2 CP1 inactive | GST GSH counter inactive
CC(OC(=O)c1ccncc1)C(=O)Nc1cccc(Cl)c1 (stereo unspecified)	Arrestin-AP2 inh 81 (no result: ALR H2O2 inh) | Arr AP2 CP1 inactive | GST GSH counter inactive
CC(=O)C1=C(O)C(=O)N(c2ccc(S(N)(=O)=O)cc2)C1c1ccc([N+](=O)[O-])cc1 (stereo unspecified)	Arrestin-AP2 inh 97 | Arr AP2 CP1 inactive | GST GSH counter inactive
COc1ccc(CCCNC(=O)C2CCC(=O)N(Cc3ccccc3F)C2)cc1 (stereo unspecified)	none | Arr AP2 CP1 inactive | GST GSH counter inactive
CCc1noc(C)c1C(=O)Nc1nc(-c2ccc(F)cc2)c(C)s1	none
COc1ccc(CN2C(=O)C(CC(=O)NCC3CCCCC3)CC(C(=O)N3CCOCC3)=C2C)cc1 (stereo unspecified)	none (no result: ALR H2O2 inh, Arrestin-AP2 inh, NALP3 yeast inh, NALP1 inh, PolyA inh)
COc1cc(OCc2ccccc2)c2c(CCC(=O)O)cc(=O)oc2c1	none (no result: ALR H2O2 inh, NALP3 yeast inh, NALP1 inh, PolyA inh)
Cc1occc1C(=O)NC(C)C12CC3CC(CC(C3)C1)C2 (stereo unspecified)	none
CN(CC(=O)Nc1cccc(F)c1)C(=O)/C=C/c1cn(Cc2ccccc2)nc1-c1cccnc1	none (no result: NALP1 inh)
CCSc1nnc(NC(=O)C2C3CCC(C3)C2C(=O)O)s1 (stereo unspecified)	Arrestin-AP2 inh 60 | Arr AP2 CP1 inactive | GST GSH counter inactive
O=C(N/N=C/C(Cl)=C/c1ccccc1)c1ccco1	none
O=C(NCc1ccccc1OC(F)(F)F)C1CCC(=O)N(CCc2ccccn2)C1 (stereo unspecified)	Arrestin-AP2 inh 58 | Arr AP2 CP1 inactive | GST GSH counter inactive
O=Cc1cccn1-c1c(C(=O)O)cnn1-c1ccccc1	none
O=S(=O)(NCc1ccc2c(c1)OCO2)c1ccc(Cl)s1	Arrestin-AP2 inh 105 | Arr AP2 CP1 inactive | GST GSH counter inactive
CN(C)c1ccc(/C=N/NC(=O)C(O)(c2ccccc2)c2ccccc2)o1	Arrestin-AP2 inh 61 | Arr AP2 CP1 inactive | GST GSH counter inactive
O=C(CN1CCN(c2ccc(O)cc2)CC1)Nc1cc(S(=O)(=O)N2CCCCC2)ccc1Cl	none
Cc1cccc(C(=O)NC(=S)Nc2ccccc2C(F)(F)F)c1	none
CCOC(=O)C1=C(C)Nc2ccccc2N=C1NC(=O)C(CC)c1ccccc1 (stereo unspecified)	none
Cc1cc(C)c(C)c(S(=O)(=O)N2CCN(CC(=O)Nc3sccc3C#N)CC2)c1C	none
COc1ccc(C(O)P(=O)(O)CCc2ccccc2)cc1 (stereo unspecified)	Arrestin-AP2 inh 62 | Arr AP2 CP1 inactive | GST GSH counter inactive
COc1ccccc1CN1CC(C(=O)NCc2cc(F)cc(C(F)(F)F)c2)CCC1=O (stereo unspecified)	none | Arr AP2 CP1 inactive | GST GSH counter inactive
Cc1cc(C)c(S(=O)(=O)N(C)CC(=O)N2CCCC2)c(C)c1	none (no result: ALR H2O2 inh, Arrestin-AP2 inh, NALP3 yeast inh, NALP1 inh, PolyA inh)
CCN1C(=O)C(CC(=O)Nc2ccc(OC)cc2)N(CCCN2CCN(c3ccc(F)cc3)CC2)C1=S (stereo unspecified)	none
